Columns and labels:
[1] = Stability of compound in human plasma assessed as half life at 1 uM incubated for 120 min by LC-MS/MS analysis; type: ADME, cell-free
Method in brief: (§1)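 Analyte added to PBS or human plasma (healthy volunteer, stored at -80 °C) to 1 μM; incubated at 37 °C for 0, 30, 60 and 120 min, triplicate per time point. Internal standard solution added, centrifuged, supernatant dried under nitrogen and redissolved. Analyte quantified by LC-MS/MS in MRM mode; half-life derived from decay rate k.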

[2] = molecular target: T1, ATP-dependent translocase ABCB1 (Homo sapiens, UniProt P08183); assay: Inhibition of MDR1 (unknown origin) expressed in MDCK-MDR1 cells assessed as decrease in ATP consumption incubated for 2 hrs by ATPlite luminescence assay; type: cell-based; settings: mdck-mdr1, 2 h
T1 sequence (P08183 whole entry): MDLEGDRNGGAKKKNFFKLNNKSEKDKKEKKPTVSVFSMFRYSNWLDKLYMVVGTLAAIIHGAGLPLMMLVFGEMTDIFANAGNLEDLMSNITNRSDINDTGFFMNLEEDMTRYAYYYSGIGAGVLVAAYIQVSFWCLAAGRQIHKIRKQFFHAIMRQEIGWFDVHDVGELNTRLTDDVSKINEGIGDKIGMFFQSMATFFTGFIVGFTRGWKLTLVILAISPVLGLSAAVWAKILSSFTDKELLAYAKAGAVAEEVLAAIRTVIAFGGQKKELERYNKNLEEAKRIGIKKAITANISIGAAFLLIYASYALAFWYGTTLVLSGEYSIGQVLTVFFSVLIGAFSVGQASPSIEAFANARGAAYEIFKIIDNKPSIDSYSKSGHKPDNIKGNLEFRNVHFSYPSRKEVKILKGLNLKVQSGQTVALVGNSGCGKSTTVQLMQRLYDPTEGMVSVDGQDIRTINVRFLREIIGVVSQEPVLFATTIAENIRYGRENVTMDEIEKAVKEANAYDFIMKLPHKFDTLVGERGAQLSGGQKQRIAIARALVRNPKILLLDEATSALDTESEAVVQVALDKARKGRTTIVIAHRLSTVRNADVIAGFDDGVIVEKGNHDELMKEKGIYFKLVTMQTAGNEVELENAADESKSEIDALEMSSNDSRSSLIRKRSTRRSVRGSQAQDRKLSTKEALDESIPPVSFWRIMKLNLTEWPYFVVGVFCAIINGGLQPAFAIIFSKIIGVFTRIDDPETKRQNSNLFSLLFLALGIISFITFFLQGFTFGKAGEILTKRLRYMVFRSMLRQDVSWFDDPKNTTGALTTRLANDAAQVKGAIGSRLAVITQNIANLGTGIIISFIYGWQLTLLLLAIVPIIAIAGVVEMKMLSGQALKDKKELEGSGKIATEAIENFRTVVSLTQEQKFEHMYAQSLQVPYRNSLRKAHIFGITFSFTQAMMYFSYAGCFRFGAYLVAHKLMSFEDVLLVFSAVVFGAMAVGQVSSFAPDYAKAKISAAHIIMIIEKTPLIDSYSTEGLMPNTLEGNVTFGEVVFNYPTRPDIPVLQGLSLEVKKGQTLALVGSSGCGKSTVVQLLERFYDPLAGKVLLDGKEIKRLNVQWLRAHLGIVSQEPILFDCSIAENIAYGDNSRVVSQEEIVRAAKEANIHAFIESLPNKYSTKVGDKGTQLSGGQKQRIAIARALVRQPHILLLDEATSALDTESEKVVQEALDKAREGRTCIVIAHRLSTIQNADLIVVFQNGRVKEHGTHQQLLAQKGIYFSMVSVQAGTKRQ

[3] = molecular target: T1, ATP-dependent translocase ABCB1; assay: Inhibition of P-gp in human K562/DOX cells assessed as drug level causing maximum increase in nuclear pirarubicin concentration incubated for 30 mins by fluorescence based assay relative to control; type: cell-based; settings: 0.5 h
[4] = molecular target: T1, ATP-dependent translocase ABCB1; assay: Inhibition of P-gp (unknown origin) expressed in MDCK-MDR1 cells assessed as increase in calcein-AM accumulation incubated for 30 mins by calcein-AM dye based fluorescence assay; type: cell-based
[5] = molecular target: T2, Broad substrate specificity ATP-binding cassette transporter ABCG2 (Homo sapiens, UniProt Q9UNQ0); assay: Inhibition of BCRP (unknown origin) expressed in MDCK cells assessed as increase in Hoechst 33342 accumulation incubated for 30 mins by Hoechst 33342 dye based fluorescence assay; type: cell-based; settings: read-out: EC50
T2 sequence (Q9UNQ0 whole entry): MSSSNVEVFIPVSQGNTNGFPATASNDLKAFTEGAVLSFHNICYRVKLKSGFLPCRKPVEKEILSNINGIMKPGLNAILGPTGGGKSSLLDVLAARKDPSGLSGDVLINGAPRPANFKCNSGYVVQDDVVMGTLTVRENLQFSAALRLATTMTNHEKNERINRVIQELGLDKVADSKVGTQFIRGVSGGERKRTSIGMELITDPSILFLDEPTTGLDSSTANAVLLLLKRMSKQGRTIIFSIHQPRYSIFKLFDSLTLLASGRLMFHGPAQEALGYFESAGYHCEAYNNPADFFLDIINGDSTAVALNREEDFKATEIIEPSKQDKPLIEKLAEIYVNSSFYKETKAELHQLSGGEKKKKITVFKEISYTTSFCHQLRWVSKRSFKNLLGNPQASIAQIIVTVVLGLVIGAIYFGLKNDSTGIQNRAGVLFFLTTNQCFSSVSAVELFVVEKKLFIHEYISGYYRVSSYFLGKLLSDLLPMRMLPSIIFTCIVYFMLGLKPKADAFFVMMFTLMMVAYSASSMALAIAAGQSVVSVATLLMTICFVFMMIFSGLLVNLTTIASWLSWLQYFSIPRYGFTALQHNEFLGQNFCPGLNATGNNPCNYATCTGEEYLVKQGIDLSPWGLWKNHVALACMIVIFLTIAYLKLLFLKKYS

[6] = molecular target: T1, ATP-dependent translocase ABCB1; assay: Inhibition of P-gp in human K562/DOX cells assessed as drug level causing 50% increase in nuclear pirarubicin concentration incubated for 30 mins by fluorescence based assay; type: cell-based; settings: read-out: I0.5
[7] = Chemical stability of compound assessed as half life in PBS at 1 uM incubated 120 mins by LC-MS/MS analysis; type: physicochemical; method in brief: as §1
[8] = molecular target: P-gp (MDR1, ABCB1) (Homo sapiens, UniProt P08183); assay: Inhibition of MDR1 (unknown origin) expressed in MDCK-MDR1 cells assessed as decrease in ATP consumption at 10 uM incubated for 2 hrs by ATPlite luminescence assay relative to control; type: cell-based; settings: MDCK-MDR1 cells expressing MDR1
Chain of P-gp (MDR1, ABCB1) (P08183 whole entry): as the sequence (P08183 whole entry) above

Row | SMILES | half-life at 1 µM [1] [h] | inhibition (INH) [2] | Alpha max [3] | EC50 [4] [µM] | EC50 [5] [µM] | IC50 [6] [µM] | half-life at 1 µM [7] [h] | inhibition at 2 h, 10 µM [8] [%]
1 | COc1cc(/C=C/C(=O)OC[C@@H](C)CN(C)CCCOC(=O)c2cc(OC)c(OC)c(OC)c2)cc(OC)c1OC | 0.483 | – | 0.75 | 1.38 | 3.7 | 0.09 | ≥ 4 | 20
2 | COc1cc(/C=C/C(=O)OC[C@H](C)CN(C)CCCOC(=O)c2cc(OC)c(OC)c(OC)c2)cc(OC)c1OC | 1.95 | Not Active | 0.99 | 0.71 | 33.5 | 0.14 | ≥ 4 | –
3 | COc1cc(/C=C/C(=O)OC[C@H](C)CN(C)CCCCCCCOC(=O)c2cc(OC)c(OC)c(OC)c2)cc(OC)c1OC | 1.23 | Not Active | 0.81 | 0.82 | 4.7 | 0.59 | ≥ 4 | –
4 | COc1cc(/C=C/C(=O)OC[C@H](C)CN(C)CCCCCCCOC(=O)c2c3ccccc3cc3ccccc23)cc(OC)c1OC | ≥ 4 | Not Active | 0.65 | 1.4 | 6.4 | 0.97 | ≥ 4 | –
5 | COc1cc(/C=C/C(=O)OCCCCCCCN(C)C[C@H](C)COC(=O)c2cc(OC)c(OC)c(OC)c2)cc(OC)c1OC | ≥ 4 | Not Active | 0.7 | 0.55 | 2.5 | 0.13 | ≥ 4 | –
6 | COc1cc(/C=C/C(=O)OCCCCCCCN(C)C[C@@H](C)COC(=O)c2cc(OC)c(OC)c(OC)c2)cc(OC)c1OC | ≥ 4 | Not Active | 0.83 | 0.65 | 4.3 | 0.12 | ≥ 4 | –
7 | COc1cc(/C=C/C(=O)OCCCCCCCN(C)C[C@@H](C)COC(=O)c2c3ccccc3cc3ccccc23)cc(OC)c1OC | ≥ 4 | Not Active | 0.93 | 0.99 | 6.2 | 0.2 | ≥ 4 | –
8 | COc1cc(/C=C/C(=O)OCCCCCN(C)C[C@H](C)COC(=O)c2cc(OC)c(OC)c(OC)c2)cc(OC)c1OC | ≥ 4 | Not Active | 0.75 | 0.11 | 8.1 | 0.24 | ≥ 4 | –
9 | COc1cc(/C=C/C(=O)OC[C@@H](C)CN(C)CCCCCCCOC(=O)c2cc(OC)c(OC)c(OC)c2)cc(OC)c1OC | 0.5 | Not Active | 0.74 | 0.32 | 2.3 | 0.38 | ≥ 4 | –
10 | COc1cc(/C=C/C(=O)OCCCCCCCN(C)C[C@H](C)COC(=O)c2c3ccccc3cc3ccccc23)cc(OC)c1OC | ≥ 4 | Not Active | 0.99 | 1.04 | 7.2 | 0.08 | ≥ 4 | –
11 | COc1cc(/C=C/C(=O)OC[C@@H](C)CN(C)CCCCCOC(=O)c2cc(OC)c(OC)c(OC)c2)cc(OC)c1OC | 0.3 | Not Active | 0.99 | 1.1 | 4.2 | 0.08 | ≥ 4 | –
12 | COc1cc(/C=C/C(=O)OCCCN(C)C[C@@H](C)COC(=O)c2cc(OC)c(OC)c(OC)c2)cc(OC)c1OC | 0.9 | Not Active | 0.99 | 0.073 | 9.5 | 0.11 | ≥ 4 | –

Other lines, results leading:

Row | half-life at 1 µM [1] [h] | inhibition (INH) [2] | Alpha max [3] | EC50 [4] [µM] | EC50 [5] [µM] | IC50 [6] [µM] | half-life at 1 µM [7] [h] | inhibition at 2 h, 10 µM [8] [%] | SMILES
13 | ≥ 4 | Not Active | 0.99 | 0.95 | 5.9 | 0.08 | ≥ 4 | – | COc1cc(/C=C/C(=O)OC[C@H](C)CN(C)CCCOC(=O)c2c3ccccc3cc3ccccc23)cc(OC)c1OC
14 | ≥ 4 | Not Active | 0.99 | 0.91 | 11 | 0.04 | ≥ 4 | – | COc1cc(/C=C/C(=O)OCCCN(C)C[C@H](C)COC(=O)c2c3ccccc3cc3ccccc23)cc(OC)c1OC
15 | ≥ 4 | Not Active | 0.75 | 0.76 | 4.6 | 0.08 | ≥ 4 | – | COc1cc(/C=C/C(=O)OCCCCCN(C)C[C@H](C)COC(=O)c2c3ccccc3cc3ccccc23)cc(OC)c1OC
16 | ≥ 4 | Not Active | 0.89 | 0.81 | 4.6 | 0.23 | ≥ 4 | – | COc1cc(/C=C/C(=O)OCCCCCN(C)C[C@@H](C)COC(=O)c2c3ccccc3cc3ccccc23)cc(OC)c1OC
17 | ≥ 4 | Not Active | 0.8 | 0.96 | 6.8 | 0.17 | ≥ 4 | – | COc1cc(/C=C/C(=O)OCCCN(C)C[C@@H](C)COC(=O)c2c3ccccc3cc3ccccc23)cc(OC)c1OC
18 | ≥ 4 | Not Active | 0.79 | 0.69 | 4.7 | 0.03 | ≥ 4 | – | COc1cc(/C=C/C(=O)OC[C@@H](C)CN(C)CCCCCOC(=O)c2c3ccccc3cc3ccccc23)cc(OC)c1OC
19 | ≥ 4 | Not Active | 0.79 | 0.91 | 2.3 | 0.18 | ≥ 4 | – | COc1cc(/C=C/C(=O)OC[C@@H](C)CN(C)CCCOC(=O)c2c3ccccc3cc3ccccc23)cc(OC)c1OC
20 | ≥ 4 | Not Active | 0.88 | 0.72 | 2.3 | 0.08 | ≥ 4 | – | COc1cc(/C=C/C(=O)OC[C@H](C)CN(C)CCCCCOC(=O)c2c3ccccc3cc3ccccc23)cc(OC)c1OC
21 | ≥ 4 | Not Active | 0.8 | 0.93 | 5.6 | 0.89 | ≥ 4 | – | COc1cc(/C=C/C(=O)OC[C@@H](C)CN(C)CCCCCCCOC(=O)c2c3ccccc3cc3ccccc23)cc(OC)c1OC

— ChEMBL document CHEMBL4359914, “Design, synthesis and biological evaluation of stereo- and regioisomers of amino aryl esters as multidrug resistance (MDR) reversers” (Eur J Med Chem, 2019)
